# RAD52 inh: inhibitors of human RAD52 DNA annealing | actives 0.46% (n = 360,000) | AID 651710 | inhibition, % at 18.7 µM | P43351 | recombinant RAD52 DNA annealing, FRET fluorescence;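 active = every replicate showing at least 50% inhibition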
# FN deposition inh: fibronectin deposition inhibition. actives 0.086% (n = 350,000). AH1F fibroblasts, Alexa488-fibronectin deposition fluorescence, overnight. AID 743247. inhibition, % at 12.6 µM;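 active = mean inhibition across replicates of 30% or more, regardless of how many single replicates reach that level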;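 note: positive control wells lacked labelled fibronectin entirely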
#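 test system = AH1F fibroblasts assembling fluorescent fibronectin matrix | quantity = 10000 AH1F cells per well | buffer or medium = DMEM plus 2% serum, read in PBS | doses = single dose, pinned | incubation = 1 h cell attachment, overnight exposure to compound and label | detection = fluorescence at 485 nm excitation, 525 nm emission | read-out basis = inhibition from reduced deposited-fibronectin fluorescence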
# RAD54 branch: RAD54 (human) branch migration inhibition. Q92698. RAD54 Holliday junction branch migration, FAM/BHQ fluorescence. inhibition, % at 10.4 µM. actives 0.14% (n = 360,000). AID 602329;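 active = mean normalized replicate activity at least 40 and at least half of replicates scoring 40 or more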;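 note: 0% = median of neutral control wells and 100% = median of positive control wells; inhibitors cause a drop in the FAM fluorescence signal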
# MLL AF4-AF9 inh: blocks AF4 peptide binding to human AF9 | P42568 | AlphaScreen, biotin-AF4 peptide binding to FLAG-AF9 | inhibition, % at 10 µM | actives 0.47% (n = 350,000) | AID 651704;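 active = every replicate reaching a set inhibition limit, whatever the replicate mean, cut at about 25% in these data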;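 note: 0% = plate neutral control median and 100% = total signal loss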
# Target sequence (P42568 whole entry, looked up): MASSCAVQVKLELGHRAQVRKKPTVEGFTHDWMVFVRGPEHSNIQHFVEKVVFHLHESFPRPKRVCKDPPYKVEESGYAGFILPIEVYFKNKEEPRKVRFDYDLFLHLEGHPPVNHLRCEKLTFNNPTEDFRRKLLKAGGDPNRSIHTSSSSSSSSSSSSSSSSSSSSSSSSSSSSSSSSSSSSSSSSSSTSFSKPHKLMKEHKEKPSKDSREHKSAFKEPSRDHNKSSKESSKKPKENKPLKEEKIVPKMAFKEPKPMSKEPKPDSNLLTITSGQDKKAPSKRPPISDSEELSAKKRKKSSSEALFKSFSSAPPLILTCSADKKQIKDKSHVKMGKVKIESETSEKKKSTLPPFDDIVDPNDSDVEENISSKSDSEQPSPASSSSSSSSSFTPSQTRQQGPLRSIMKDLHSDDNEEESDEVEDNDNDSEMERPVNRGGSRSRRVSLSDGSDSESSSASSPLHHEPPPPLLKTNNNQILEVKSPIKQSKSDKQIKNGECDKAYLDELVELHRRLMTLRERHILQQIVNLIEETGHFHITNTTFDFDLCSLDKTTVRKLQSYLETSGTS
# NSD2 inh: inhibitors of human histone methyltransferase NSD2. inhibition, % at 12.5 µM. O96028. NSD2 peptide methylation, AlphaScreen, 120 min. actives 0.54% (n = 310,000); in the data active = inhibition above about 50%
# Glyco luc inh: N-linked glycosylation inhibition. D54 ERlucT glycosylation luciferase reporter, 24 h; percent of 100 nM tunicamycin response. reporter increase, % at 12.5 µM. actives 0.23% (n = 360,000). AID 588692;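 active = mean luciferase reporter signal, scaled so untreated is 0 and the glycosylation-blocking control 100, at or above a set limit in every replicate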;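 note: luciferase carries N-glycosylation sites so blocking glycosylation raises the light; 0% = median of neutral control wells and 100% = median of 100 nM tunicamycin wells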
# * marks the source's active call; other numbers are inactive results; x = not tested or not shown; + = active, no number. This is a sample that favours compounds with a hit; in the whole collection about 1.2% have one here.
SMILES,RAD52 inh,FN deposition inh,RAD54 branch,MLL AF4-AF9 inh,NSD2 inh,Glyco luc inh
CC(C)/C=C1\CC/C(=C\c2ccc(N(C)C)cc2)C1=O,-120.4,8.5,x,-0.5,-0.7,-10.7
C[C@@H]1CCCCO[C@@H](CN(C)C(=O)c2ccncc2)[C@H](C)CN([C@H](C)CO)C(=O)c2cc(NC(=O)c3ccncc3)ccc2O1,5.3,1.1,4.8,1.2,x,x
Cc1cc(C(=O)Nc2cccc3c2O[C@@H](CN(C)C(=O)NC(C)C)[C@H](C)CN([C@H](C)CO)C3=O)n(C)n1,8.6,-1.2,1.6,-0.2,x,x
C[C@@H]1CN([C@@H](C)CO)C(=O)Cc2cc(N(C)C)ccc2O[C@H]1CN(C)Cc1ccc(C(F)(F)F)cc1,2.0,x,6.5,42.5*,x,x
O=S(=O)(c1ccc(-c2ccccc2)cc1)N1C[C@@H]2N[C@H](C1)[C@@H]2c1ccc(-c2cccnc2)cc1,72.9*,-6.9,x,2.1,x,x
Oc1[nH]c(N=C2N=c3ccccc3=N2)c2ccccc12,-157.3,3.7,-5.3,-0.9,0.1,117.3*
COc1ccc(CN(C)C[C@@H]2Oc3ccc(NC(=O)Nc4ccc5c(c4)OCO5)cc3CC(=O)N([C@@H](C)CO)C[C@H]2C)cc1,39.4,4.5,4.6,27.3*,x,x
COc1ccc(C(=O)/C=C/c2ccc(OC)c(O)c2)c(F)c1,x,x,-6.5,x,13.6,54.7*
FC(F)(F)c1cc(-c2ccco2)nc(NCc2cccnc2)n1,x,7.2,-6.1,x,0.3,4.7
CC(C)NC(=O)Nc1ccc2c(c1)C(=O)N([C@H](C)CO)C[C@@H](C)[C@H](CN(C)S(=O)(=O)c1ccc(Cl)cc1)O2,5.1,x,56.2*,-0.2,x,x
COCC(=O)N1CCCCN2[C@@H](CO)[C@H](c3ccc(C#Cc4ccc(OC)cc4)cc3)[C@@H]2C1,7.2,x,2.5,3.7,x,x
Cn1nc(-c2ccc(Cl)cc2)c2cc(C(=O)NCCCN3CCOCC3)sc21,x,x,84.2*,x,x,33.4*
O=C(c1cc(C(=O)N2CCOCC2)c2nc3ccccc3n2c1)c1cc(Cl)cc(Cl)c1O,-5.1,1.9,x,27.3*,x,1.1
CCCn1nc([N+](=O)[O-])c(C(C#N)c2nc3ccccc3o2)c(Cl)c1=O (centres undefined),x,2.5,x,x,33.2,-2.6
CC(C)NC(=O)N(C)C[C@@H]1Oc2cc(C#C[C@@H](C)O)ccc2S(=O)(=O)N([C@H](C)CO)C[C@@H]1C,4.0,-4.5,2.7,-2.8,x,x
Cc1nc2ncccn2c1-c1csc(Nc2cccc(C(=O)O)c2)n1,-14.5,0.9,3.6,-1.6,1.3,0.7
COC(=O)C(=Cc1ccc(-c2ccsc2C(=O)OC)o1)C(=O)OC,-10.0,9.0,x,2.7,0.6,35.1*
Cc1cc(O)c(-c2cc(O)c(C)cc2O)cc1O,-2.6,36.8*,7.4,-5.4,5.1,3.7
C[C@@H]1CN([C@@H](C)CO)C(=O)c2cc(N(C)C)ccc2O[C@@H]1CN(C)Cc1ccc(-c2ccccc2)cc1,11.5,x,-7.3,48.0*,x,x
CCCNC(=O)N1CC2(CCN(Cc3cccnc3)CC2)c2c(n(C)c3cc(OC)ccc23)[C@H]1CO,7.4,x,x,2.4,x,x
O=C(c1ccc(F)cc1)N1C[C@@H]2N[C@H](C1)C2c1ccc(-c2ccc(F)cc2)cc1 (some centres undefined),50.1*,-3.0,x,-5.2,x,x
COc1ccc(C(=O)C=Cc2ccc(OCc3ccccc3)c(OC)c2)cc1OC,-26.8,8.5,-3.7,3.8,0.1,51.5*
FC(F)(F)c1cc(-c2ccccc2)nc(NCc2cccnc2)n1,x,+,3.3,x,x,0.9
C[C@H]1CCCCO[C@H](CN(C)CC2CC2)[C@@H](C)CN([C@@H](C)CO)C(=O)c2cc(NS(=O)(=O)c3ccccc3)ccc2O1,0.2,x,x,3.9,x,x
Cc1cc(C)c2c(c1)/C(=N/Nc1ccc(S(N)(=O)=O)cc1[N+](=O)[O-])CCC2,-1.0,11.5,x,-31.3,0.1,-2.5
SMILES,RAD52 inh,FN deposition inh,RAD54 branch,MLL AF4-AF9 inh,NSD2 inh,Glyco luc inh
Cc1ccc(N2NC(=O)/C(=C/c3ccc(-c4ccc(Cl)c(C(=O)O)c4)o3)C2=O)cc1,-14.8,-7.1,3.9,-2.9,19.6,-0.3
CO[C@H]1CC[C@H]2CCOc3ccc(C#N)cc3C(=O)N(C)C[C@@H](C)C(=O)N(C)C[C@@H]1O2,-1.9,6.9,4.8,2.0,x,x
CCCCN(C)C(=S)Nc1ccc2nc(N3CCN(CC)CC3)cc(C)c2c1,47.6,4.3,x,2.8,x,-2.4
CC(C)(C)C1CCC(=NNc2nc3ccccc3[nH]2)CC1 (centres undefined),-4.6,0.4,x,10.4,6.0,1.3
CO[C@H]1CN(C)C(=O)c2cc(NC(=O)c3ccccc3F)ccc2OC[C@@H](C)N(CC2CC2)C[C@H]1C,-3.0,-0.6,10.6,-1.3,x,x
C[C@@H]1CN([C@@H](C)CO)C(=O)c2cccc(NC(=O)C3CC3)c2O[C@H]1CN(C)S(=O)(=O)c1cn(C)cn1,-4.6,x,-0.7,-1.2,x,x
COc1cc2c(cc1OC)C(C)N(C(=O)Nc1ccccc1)CC2 (centres undefined),-7.7,16.5,-9.9,-9.8,-2.1,35.1*
Cc1ccc(-c2ccc(C3[C@@H]4CN(S(=O)(=O)c5ccc(C)cc5)C[C@H]3N4)cc2)cc1 (some centres undefined),73.7*,-2.8,x,-2.2,x,x
C[C@@H]1CCCCO[C@@H](CN(C)Cc2ccc(Cl)c(Cl)c2)[C@H](C)CN([C@@H](C)CO)C(=O)c2cc(N(C)C)ccc2O1,2.2,x,x,40.2*,x,x
CN1CCN(C(=O)C[C@@H]2CC[C@H]3[C@@H](COC[C@@H](O)CN3S(=O)(=O)c3cccc(F)c3)O2)CC1,13.1,-2.7,-4.4,-25.9,x,x
COc1ccc(CC(=O)Nc2ccc(-c3ccc4nnc(C)n4n3)cc2)cc1OC,-25.7,-2.4,-13.4,-1.0,-5.9,30.4*
CC(=O)N1[C@@H]2Cn3c(cccc3=O)[C@H]1[C@@H](C(=O)NCC1CCCCC1)[C@@H]2CO,58.8*,x,8.4,1.0,x,x
COc1ccc(S(=O)(=O)N(C)C[C@H]2Oc3ncc(/C=C/c4ccccc4)cc3C(=O)N([C@H](C)CO)C[C@@H]2C)cc1,17.1,x,3.1,7.0,x,x
CN1[C@@H]2c3ccc(-c4ccccc4)c(=O)n3C[C@H]1[C@H](CO)[C@H]2C(=O)NCC1CCCCC1,12.3,x,5.4,0.9,x,x
O=C1C=CC(=O)N1c1ccccc1N1C(=O)C=CC1=O,-7.3,40.1*,3.2,-2.1,6.5,0.7

# Screens (PubChem BioAssay)
